Laboratory results from ChEMBL document CHEMBL1134850, “Biphenyl derivatives as novel dual NK(1)/NK(2)-receptor antagonists” (Bioorg Med Chem Lett, 2002).

biological target: T1, Substance-K receptor (Homo sapiens, UniProt P21452); assay: Binding affinity by measuring the inhibition of 125 I-NKA binding to transfected CHO cells expressing human recombinant Tachykinin receptor 2; assay type: cell-based
T1 sequence (P21452 whole entry): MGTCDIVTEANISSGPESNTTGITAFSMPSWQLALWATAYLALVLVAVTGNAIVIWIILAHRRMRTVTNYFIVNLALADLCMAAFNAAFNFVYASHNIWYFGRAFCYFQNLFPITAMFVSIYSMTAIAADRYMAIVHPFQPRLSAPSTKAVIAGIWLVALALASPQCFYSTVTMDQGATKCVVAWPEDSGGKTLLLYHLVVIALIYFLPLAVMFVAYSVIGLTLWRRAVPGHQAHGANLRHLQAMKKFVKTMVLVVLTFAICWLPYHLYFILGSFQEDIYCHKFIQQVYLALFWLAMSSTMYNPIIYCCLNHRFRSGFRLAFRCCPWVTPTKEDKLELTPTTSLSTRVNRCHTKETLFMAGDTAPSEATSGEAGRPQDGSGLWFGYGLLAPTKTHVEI
Summary of the method: (§1)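 Whole hNK2-transfected CHO cells (3 × 10⁵ per well) incubated 20 min at room temperature in 20 mM HEPES pH 7.4 with 2 mM MnSO₄ and 6 mM MgCl₂, 0.05 nM ¹²⁵I-NKA and varying test concentrations. Nonspecific binding defined with 50 nM NKA. Free ligand removed by rapid filtration, four ice-cold Tricine washes, filter-bound radioactivity by scintillation counting; triplicate samples.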

Structure (SMILES) | IC50 [nM]
CN(C(=O)c1cc(C(F)(F)F)cc(C(F)(F)F)c1)c1cc(C(=O)N[C@@H]2CCCCNC2=O)ccc1-c1ccc(F)cc1 | 28
CN(C(=O)c1cc(C(F)(F)F)cc(C(F)(F)F)c1)c1cc(C(=O)NC2CCCCC2)ccc1-c1ccc(F)cc1 | 168
Cc1ccc(-c2ccc(C(=O)N[C@@H]3CCCCNC3=O)cc2N(C)C(=O)c2cc(C(F)(F)F)cc(C(F)(F)F)c2)cc1 | 181
CN(C(=O)c1cc(C(F)(F)F)cc(C(F)(F)F)c1)c1cc(C(=O)N[C@@H]2CCCCNC2=O)ccc1-c1ccc(Cl)cc1 | 70
CN(C(=O)c1cc(C(F)(F)F)cc(C(F)(F)F)c1)c1cc(C(=O)NC2CCCCNC2=O)ccc1-c1ccccc1 (centres undefined) | 560
CN(C(=O)c1ccccc1)c1cc(C(=O)NC2CCCCC2)ccc1-c1ccc(F)cc1 | > 1000
CN(C(=O)c1cc(C(F)(F)F)cc(C(F)(F)F)c1)c1cc(C(=O)N[C@@H]2CCCCNC2=O)ccc1-c1ccc(Cl)c(Cl)c1 | 43

biological target: T1, Substance-K receptor; assay: Binding affinity was determined by measuring the inhibition of 125 I-NKA binding to transfected CHO cells expressing human recombinant Tachykinin receptor 2; assay type: cell-based; summary of the method: as §1

Structure (SMILES) | IC50 [nM]
CN(C(=O)c1cc(C(F)(F)F)cc(C(F)(F)F)c1)c1cc(C(=O)NC2CCCCC2)ccc1-c1ccc(Cl)cc1 | 51
CN(O)C(=O)c1ccc(-c2ccc(Cl)cc2)c(N(C)C(=O)c2cc(C(F)(F)F)cc(C(F)(F)F)c2)c1 | > 1000
COc1cc(C(=O)N(C)c2cc(C(=O)N[C@@H]3CCCCNC3=O)ccc2-c2ccc(Cl)cc2)cc(OC)c1OC | 162
COc1cc(C(=O)Nc2cc(C(=O)NC3CCCCC3)ccc2-c2ccc(Cl)cc2)cc(OC)c1OC | 30
CN(C)C(=O)c1ccc(-c2ccc(Cl)cc2)c(N(C)C(=O)c2cc(C(F)(F)F)cc(C(F)(F)F)c2)c1 | 500
CN(C)CCCNC(=O)c1ccc(-c2ccc(Cl)cc2)c(N(C)C(=O)c2cc(C(F)(F)F)cc(C(F)(F)F)c2)c1 | 108
COc1cc(C(=O)Nc2cc(C(=O)NC3CCCCNC3=O)ccc2-c2ccc(Cl)cc2)cc(OC)c1OC (centres undefined) | > 1000
